In this assay the target is P2Y purinoceptor 12 (Homo sapiens, UniProt Q9H244). The experiment in a line: Displacement of [33P]2MeS-ADP from P2Y12 receptor (unknown origin) transfected in CHO cells after 30 mins by scintillation counting analysis. In kind it is cell-based. A digest of the protocol:
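P2Y12-expressing CHO cells (35 × 10³/sample) in PBS with 1 mM EDTA and 0.2% BSA are exposed to compound for 30 min. [³³P]2-MeS-ADP (0.16 nM) is then added for 15 min at 20 °C, in triplicate. Filtration separates free from bound ligand, followed by scintillation counting. Nonspecific binding uses 1 mM unlabeled ADP. IC50 comes from a four-parameter logistic fit with asymptotes fixed at 0 and 100. n = 2.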
P2Y purinoceptor 12, sequence (Q9H244 whole entry): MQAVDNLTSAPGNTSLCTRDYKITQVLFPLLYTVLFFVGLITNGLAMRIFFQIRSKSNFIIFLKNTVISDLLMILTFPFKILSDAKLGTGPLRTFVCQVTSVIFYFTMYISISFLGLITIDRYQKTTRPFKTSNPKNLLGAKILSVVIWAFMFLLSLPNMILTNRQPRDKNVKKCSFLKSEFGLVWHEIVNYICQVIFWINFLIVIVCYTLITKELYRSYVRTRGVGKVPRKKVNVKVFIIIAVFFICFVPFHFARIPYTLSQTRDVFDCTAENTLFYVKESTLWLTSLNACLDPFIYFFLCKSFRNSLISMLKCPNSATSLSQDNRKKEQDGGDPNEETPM
A word on the IC50: it is the concentration at which inhibition is half-maximal. Lower therefore signals greater potency. Compound `CCOC(=O)c1c(C)nn(-c2ccc(C(=O)NCc3ccccc3OC)cc2)c1C` came in with a 50% inhibitory concentration (IC50) of 1540 nM.

On to `CCCC(=O)c1cnn(-c2ccc(NC(=O)c3cn(CC(=O)NCCN(C)C)c4ccc(C)cc34)cc2)c1C`, for which the IC50 came out at 92 nM.

Compound `CCOC(=O)c1c(C)nn(-c2ccc(NC(=O)Nc3ccccc3OCCCC(=O)O)cc2)c1C` yielded an IC50 of 80 nM.

In the case of `CCCC(=O)c1cnn(-c2ccc(NC(=O)c3cn(CC(=O)N4CCNCC4)c4ccc(C)cc34)cc2)c1C`, the IC50 worked out at 26 nM.

`CCCC(=O)c1cnn(-c2ccc(NC(=O)c3cn(CC(=O)N4CCN5CCCC5C4)c4ccc(C)cc34)cc2)c1C` (stereo unspecified) registered an IC50 of 76 nM.

In turn, `CCCC(=O)c1cnn(-c2ccc(NC(=O)c3cn(CC(=O)N4CC5CCNC5C4)c4ccc(C)cc34)cc2)c1C` (stereo unspecified) returned a half-inhibitory concentration (IC50) of 117 nM.

On to `CCCC(=O)c1cnn(-c2ccc(NC(=O)c3cn(CC(=O)N(C)CC4CCCN(C)C4)c4ccc(C)cc34)cc2)c1C` (stereo unspecified), for which the half-maximal inhibitory concentration (IC50) came out at 84 nM.

In turn, `CCCC(=O)c1cnn(-c2ccc(NC(=O)c3cn(CC(=O)N(C)C4CCN(C)C4)c4ccc(C)cc34)cc2)c1C` (stereo unspecified) yielded a half-inhibitory concentration (IC50) of 47 nM.

As for `CCCC(=O)c1cnn(-c2ccc(NC(=O)c3cn(CC(=O)N4CCCC(N(C)C)C4)c4ccc(C)cc34)cc2)c1C` (stereo unspecified), the IC50 worked out at 73 nM.

For the compound `CCCC(=O)c1cnn(-c2ccc(NC(=O)c3cn(CC(=O)OC)c4ccc(C)cc34)cc2)c1C`, the half-maximal inhibitory concentration (IC50) is 93 nM.

As for `CCCC(=O)c1cnn(-c2ccc(NC(=O)c3cn(CC(=O)N4CCN(C)CC4)c4cc(Cl)c(Cl)cc34)cc2)c1C`, the IC50 turned out to be 99 nM.

In the case of `CCCC(=O)c1cnn(-c2ccc(NC(=O)c3c(C)n(CC(=O)O)c4ccc(C)cc34)cc2)c1C`, the half-inhibitory concentration (IC50) is 84 nM.

Compound `CCCC(=O)c1cnn(-c2cnc(NC(=O)c3cn(CC(=O)N4CCN(C)CC4)c4ccc(Cl)cc34)cn2)c1C` showed a half-maximal inhibitory concentration (IC50) of 275 nM.

The compound `CCCC(=O)c1cnn(-c2ccc(NC(=O)c3cn(CC(=O)N4CCN(CC)CC4)c4ccc(C)cc34)cc2)c1C` came in with an IC50 of 66 nM.

`CCCC(=O)c1cnn(-c2ccc(NC(=O)c3cn(CC(=O)N4CCCC(NC)C4)c4ccc(C)cc34)cc2)c1C` (stereo unspecified) yielded an IC50 of 65 nM.

`CCCC(=O)c1cnn(-c2ccc(NC(=O)c3cn(CC(=O)N4CC(C)N(C)C(C)C4)c4ccc(C)cc34)cc2)c1C` (stereo unspecified) had a 50% inhibitory concentration (IC50) of 28 nM.

`CCCC(=O)c1cnn(-c2ccc(NC(=O)c3cn(CC(=O)N4CC5CNCC5C4)c4ccc(C)cc34)cc2)c1C` (stereo unspecified) showed an IC50 of 106 nM.

In the case of `CCCCN1CCN(C(=O)Cn2cc(C(=O)Nc3ccc(-n4ncc(C(=O)CCC)c4C)cc3)c3cc(C)ccc32)CC1`, the concentration for half-maximal inhibition (IC50) is 121 nM.

Consider `CCCC(=O)c1cnn(-c2ccc(NC(=O)c3cn(CC(=O)NC4CCN(C)CC4)c4ccc(C)cc34)cc2)c1C`, for which the concentration for half-maximal inhibition (IC50) was determined as 139 nM.

`CCCC(=O)c1cnn(-c2ccc(NC(=O)Nc3cc(C)ccc3OCCCC(=O)O)cc2)c1C` registered an IC50 of 17 nM.

Consider `CCCC(=O)c1cnn(-c2ccc(NC(=O)c3cn(CC(=O)N4CCC(NC)CC4)c4ccc(C)cc34)cc2)c1C`, for which the 50% inhibitory concentration (IC50) was determined as 115 nM.

For `CCCC(=O)c1cnn(-c2ccc(NC(=O)n3cc(CCCC(=O)O)c4ccc(C)cc43)cc2)c1C`, the half-inhibitory concentration (IC50) was found to be 47 nM.

`CCCC(=O)c1cnn(-c2ccc(NC(=O)c3cn(CC(=O)N4CCN(C)CC4)c4cc(Br)c(C)cc34)cc2)c1C` came in with a half-inhibitory concentration (IC50) of 118 nM.

In turn, `CCCC(=O)c1cnn(-c2ccc(NC(=O)c3cn(CC(=O)N4CCN(CC(F)(F)F)CC4)c4ccc(C)cc34)cc2)c1C` displayed an IC50 of 66 nM.

Compound `CCCC(=O)c1cnn(-c2ccc(NC(=O)c3cn(CC(=O)N4CCCCC4CN)c4ccc(C)cc34)cc2)c1C` (stereo unspecified) displayed a half-inhibitory concentration (IC50) of 111 nM.

`CCCC(=O)c1cnn(-c2ccc(NC(=O)c3cn(CC(=O)N4CCCC(N)C4)c4ccc(C)cc34)cc2)c1C` (stereo unspecified) gave an IC50 of 46 nM.

Take `CCCC(=O)c1cnn(-c2ccc(NC(=O)c3cn(CC(=O)N(C)CCN4CCCC4)c4ccc(C)cc34)cc2)c1C`: the IC50 was determined as 124 nM.

Regarding `CCCC(=O)c1cnn(-c2ccc(NC(=O)c3cn(CC(=O)N4CCN(C)CC4)c4ccc(F)cc34)cc2)c1C`, the IC50 amounted to 142 nM.

In turn, `CCCC(=O)c1cnn(-c2ccc(NC(=O)c3cn(CC(=O)N4CC(C)NC(C)C4)c4ccc(C)cc34)cc2)c1C` (stereo unspecified) came in with an IC50 of 102 nM.

In turn, `CCCC(=O)c1cnn(-c2ccc(NC(=O)c3cn(CC(=O)O)c4ccc(C)c(C)c34)cc2)c1C` returned an IC50 of 272 nM.

`CCCC(=O)c1cnn(-c2ccc(NC(=O)c3cn(CC(=O)N4CCN(C)CC4)c4ccc(Cl)cc34)c(C(=O)O)c2)c1C` yielded a concentration for half-maximal inhibition (IC50) of 75 nM.

With `CCCC(=O)c1cnn(-c2ccc(NC(=O)c3cn(CC(=O)NC(C)CN(C)C)c4ccc(C)cc34)cc2)c1C` (stereo unspecified), the IC50 was found to be 88 nM.

In the case of `CCCC(=O)c1cnn(-c2ccc(NC(=O)c3cn(CC(=O)N4C[C@@H]5C[C@H]4CN5)c4ccc(C)cc34)cc2)c1C`, the IC50 came out at 86 nM.

For the compound `CCCC(=O)c1cnn(-c2ccc(NC(=O)c3cn(CC(=O)N4CCC(N(C)C)C4)c4ccc(C)cc34)cc2)c1C` (stereo unspecified), the concentration for half-maximal inhibition (IC50) stood at 87 nM.

In the case of `CCCC(=O)c1cnn(-c2ccc(NC(=O)c3cn(CC(=O)NCCN4CCCC4)c4ccc(C)cc34)cc2)c1C`, the IC50 is 194 nM.

`CCCC(=O)c1cnn(-c2ccc(NC(=O)c3cn(CC(=O)N4CCN(C)CC4)c4ccc(Cl)cc34)c(C(N)=O)c2)c1C` yielded an IC50 of 266 nM.

On to `CCCC(=O)c1cnn(-c2ccc(NC(=O)c3cn(CC(=O)N4CCC(N)CC4)c4ccc(C)cc34)cc2)c1C`, for which the IC50 stood at 71 nM.

Take `CCCC(=O)c1cnn(-c2ccc(NC(=O)c3cn(CC(=O)NC4CCCN(C)C4)c4ccc(C)cc34)cc2)c1C` (stereo unspecified): the half-inhibitory concentration (IC50) is 71 nM.

For `CCCC(=O)c1cnn(-c2ccc(NC(=O)c3cn(CC(=O)N(C)CCNC)c4ccc(C)cc34)cc2)c1C`, the half-maximal inhibitory concentration (IC50) was found to be 94 nM.

On to `CCCC(=O)c1cnn(-c2ccc(NC(=O)c3cn(CC(=O)N4CCN(C5CC5)CC4)c4ccc(C)cc34)cc2)c1C`, for which the IC50 was determined as 44 nM.

Consider `CCCC(=O)c1cnn(-c2ccc(NC(=O)c3cn(CC(=O)N4CCC(NC)C4)c4ccc(C)cc34)cc2)c1C` (stereo unspecified), for which the IC50 stood at 94 nM.

Turning to `CCCC(=O)c1cnn(-c2ccc(NC(=O)c3cn(CC(=O)NCCn4ccnc4)c4ccc(C)cc34)cc2)c1C`, the IC50 stood at 61 nM.

With `CCCC(=O)c1cnn(-c2ccc(NC(=O)c3cn(CC(=O)N4CC5CN(C)CC5C4)c4ccc(C)cc34)cc2)c1C` (stereo unspecified), the 50% inhibitory concentration (IC50) is 33 nM.

Compound `CCCC(=O)c1cnn(-c2ccc(NC(=O)c3cn(CC(=O)N4CC5CCN(C)C5C4)c4ccc(C)cc34)cc2)c1C` (stereo unspecified) registered a 50% inhibitory concentration (IC50) of 89 nM.

`CCCC(=O)c1cnn(-c2ccc(NC(=O)c3cn(CC(=O)N4C[C@@H]5C[C@H]4CN5C)c4ccc(C)cc34)cc2)c1C` yielded a half-maximal inhibitory concentration (IC50) of 70 nM.

`CCCC(=O)c1cnn(-c2ccc3c(c2)OCCN3C(=O)c2cn(CC(=O)N3CCN(C)CC3)c3ccc(Cl)cc23)c1C` yielded an IC50 of 559 nM.

As for `CCCC(=O)c1cnn(-c2ccc(N(C)C(=O)c3cn(CC(=O)O)c4ccc(C)cc34)cc2)c1C`, the concentration for half-maximal inhibition (IC50) came to 304 nM.

Compound `CCCC(=O)c1cnn(-c2ccc(OC(=O)c3cn(CC(=O)N4CCN(C)CC4)c4ccc(Cl)cc34)cc2)c1C` gave an IC50 of 480 nM.

`CCOC(=O)c1c(C)nn(-c2ccc(NC(=O)Nc3ccc(Cl)cc3)cc2)c1C` showed an IC50 of 1260 nM.

Take `CCCC(=O)c1cnn(-c2ccc(NC(=O)c3cn(CC(=O)N4CCNC(C)C4)c4ccc(C)cc34)cc2)c1C` (stereo unspecified): the half-maximal inhibitory concentration (IC50) was determined as 46 nM.

`CCCC(=O)c1cnn(-c2ccc(NC(=O)c3cn(CCCC(=O)O)c4ccc(C)cc34)cc2)c1C`: the IC50 amounted to 24 nM.

For the origin of these results see ChEMBL document CHEMBL3352233, “N-[6-(4-butanoyl-5-methyl-1H-pyrazol-1-yl)pyridazin-3-yl]-5-chloro-1-[2-(4-methylpiperazin-1-yl)-2-oxoethyl]-1H-indole-3-carboxamide (SAR216471), a novel intravenous and oral, reversible, and directly acting P2Y12 antagonist” (J Med Chem, 2014).
